In ChEMBL document CHEMBL1275604, “Identification of TEM-135 beta-lactamase in penicillinase-producing Neisseria gonorrhoeae strains in Japan” (2010) one finds MIC data, which are given here for three compounds.

≈ marks a conversion by molar mass, not a printed value.

What all share (assay type): functional
Assay [1] concerns Neisseria gonorrhoeae. The assay can be described thus: Antimicrobial activity against […] Neisseria gonorrhoeae NGON 00-002 expressing beta-lactamase TEM-1, MLST type ST-1590 and MAST type ST-270 by agar dilution method. The procedure, abridged: (§1)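 Clinical PPNG isolates from one Tokyo hospital, collected 2000–2008 and flagged as penicillinase producers by nitrocefin test. MICs of penicillin, cefixime and ceftriaxone were determined by agar dilution per an earlier method. Isolates were typed by MLST and MAST. The bla gene was PCR-amplified (annealing at 60°C, 30 cycles) and sequenced to assign the TEM allele.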
For orientation: In agar dilution, organisms are placed on agar that contains the substance at set levels.

The test system of assay [2] is Neisseria gonorrhoeae. The assay can be described thus: Antimicrobial activity against […] Neisseria gonorrhoeae NGON 08-046 expressing beta-lactamase TEM-1, MLST type ST-1584 and MAST type ST-1478 by agar dilution method.
The test system of assay [3] is Neisseria gonorrhoeae. The assay can be described thus: Antimicrobial activity against […] Neisseria gonorrhoeae NGON 08-044 expressing beta-lactamase TEM-1, MLST type ST-7823 and MAST type ST-1288 by agar dilution method. The procedure, abridged: as §1
Assay [4] concerns Neisseria gonorrhoeae. Nature of the assay: Antimicrobial activity against […] Neisseria gonorrhoeae NGON 04-025 expressing beta-lactamase TEM-135, MLST type ST-1597 and MAST type ST-1549 by agar dilution method.
For assay [5], the system named is Neisseria gonorrhoeae. The assay can be described thus: Antimicrobial activity against […] Neisseria gonorrhoeae NGON 06-041 expressing beta-lactamase TEM-1, MLST type ST-1588 and MAST type ST-4012 by agar dilution method.
The subject of assay [6] is Neisseria gonorrhoeae. The assay can be described thus: Antimicrobial activity against […] Neisseria gonorrhoeae NGON 08-043 expressing beta-lactamase TEM-1, MLST type ST-7823 and MAST type ST-1288 by agar dilution method. The procedure, abridged: as §1
In assay [7] the test system is Neisseria gonorrhoeae. Nature of the assay: Antimicrobial activity against […] Neisseria gonorrhoeae NGON 08-041 expressing beta-lactamase TEM-1, MLST type ST-1584 and MAST type ST-1478 by agar dilution method. The procedure, abridged: as §1
In assay [8] the test system is Neisseria gonorrhoeae. The assay can be described thus: Antimicrobial activity against […] Neisseria gonorrhoeae NGON 05-042 expressing beta-lactamase TEM-1, MLST type ST-1588 and MAST type ST-4012 by agar dilution method.
The subject of assay [9] is Neisseria gonorrhoeae. The assay can be described thus: Antimicrobial activity against […] Neisseria gonorrhoeae NGON 08-003 expressing beta-lactamase TEM-135, MLST type ST-7823 and MAST type ST-4013 by agar dilution method. Put shortly:
as §1

For assay [10], the system named is Neisseria gonorrhoeae. Nature of the assay: Antimicrobial activity against […] Neisseria gonorrhoeae NGON 00-027 expressing beta-lactamase TEM-1, MLST type ST-1921 and MAST type ST-1817 by agar dilution method. Put shortly: as §1

By MIC is commonly meant the least concentration at which growth counts as inhibited.

As for `C=CC1=C(C(=O)O)N2C(=O)[C@@H](NC(=O)/C(=N\OCC(=O)O)c3csc(N)n3)[C@H]2SC1` [CEFIXIME], the minimal inhibitory concentration (MIC) against Neisseria gonorrhoeae [1] stood at 0.032 µg/mL (≈ 0.0706 µM); in the assay with Neisseria gonorrhoeae [2], 0.25 µg/mL (≈ 0.551 µM); against Neisseria gonorrhoeae [3], 0.064 µg/mL (≈ 0.141 µM); in the assay with Neisseria gonorrhoeae [4], 4 ng/mL (≈ 0.00882 µM); in the assay on Neisseria gonorrhoeae [5] it was 0.25 µg/mL (≈ 0.551 µM); in the assay with Neisseria gonorrhoeae [6] it was 0.064 µg/mL (≈ 0.141 µM). The MIC is 8 ng/mL (≈ 0.0176 µM) against Neisseria gonorrhoeae [7], 0.25 µg/mL (≈ 0.551 µM) with Neisseria gonorrhoeae [8], 0.032 µg/mL (≈ 0.0706 µM) with Neisseria gonorrhoeae [9] and 8 ng/mL (≈ 0.0176 µM) against Neisseria gonorrhoeae [10].
Regarding `CO/N=C(\C(=O)N[C@@H]1C(=O)N2C(C(=O)O)=C(CSc3nc(=O)c(O)nn3C)CS[C@H]12)c1csc(N)n1` [CEFTRIAXONE], the MIC in the assay on Neisseria gonorrhoeae [1] was 0.016 µg/mL (≈ 0.0289 µM); against Neisseria gonorrhoeae [2], 0.032 µg/mL (≈ 0.0577 µM); in the assay on Neisseria gonorrhoeae [3] it was 0.064 µg/mL (≈ 0.115 µM); in the assay on Neisseria gonorrhoeae [4] it was no more than 4 ng/mL; with Neisseria gonorrhoeae [5], 0.032 µg/mL (≈ 0.0577 µM); in the assay with Neisseria gonorrhoeae [6], 0.064 µg/mL (≈ 0.115 µM). The MIC in the assay with Neisseria gonorrhoeae [7] was found to be 4 ng/mL (≈ 0.00721 µM); against Neisseria gonorrhoeae [8] it was 0.064 µg/mL (≈ 0.115 µM); with Neisseria gonorrhoeae [9], 0.032 µg/mL (≈ 0.0577 µM); with Neisseria gonorrhoeae [10] it was 8 ng/mL (≈ 0.0144 µM).
`CC1(C)S[C@@H]2[C@H](NC(=O)Cc3ccccc3)C(=O)N2[C@H]1C(=O)O` [PENICILLIN G]: the MIC with Neisseria gonorrhoeae [1] is 16 µg/mL (≈ 47.8 µM); in the assay with Neisseria gonorrhoeae [2], 64 µg/mL (≈ 191 µM); against Neisseria gonorrhoeae [3], greater than 64 µg/mL; with Neisseria gonorrhoeae [4], greater than 64000 ng/mL; with Neisseria gonorrhoeae [5], 32 µg/mL (≈ 95.7 µM); against Neisseria gonorrhoeae [6] it was greater than 64 µg/mL. Also, the minimal inhibitory concentration (MIC) was 64000 ng/mL (≈ 191 µM) against Neisseria gonorrhoeae [7], 64 µg/mL (≈ 191 µM) against Neisseria gonorrhoeae [8], greater than 64 µg/mL in the assay on Neisseria gonorrhoeae [9] and greater than 64000 ng/mL against Neisseria gonorrhoeae [10].
